High-throughput results as filed in PubChem BioAssay.
XiGFP reactiv: activators of inactive X chromosome reactivation, primary screen, imaging, XiGFP fibroblasts, GFP high-content imaging, set 2; XiGFP mouse fibroblasts, % GFP-positive cells imaging, 3 d; cells co-treated with 5-aza-dC sensitizer; scaled so ellipticine positive control = 100%; activation, % at 7.58 µM; 0.055% of 360,000 active; AID 743238, 2013;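 active means mean normalized replicate activation at least 10% and every replicate at or above 10%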;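 further: 0% = median of on-plate neutral control wells and 100% = ellipticine 6 µM median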
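Assay system: SV40-immortalized XiGFP fibroblast cells, line 68-5-11; buffer or medium: DMEM plus 5-aza-dC sensitizer; compound: one concentration, pinned; timing: compounds 3 days, fix/stain 15 min at room temperature; benchmarks: positive control ellipticine, 6 µM final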
Cneo AK release: Cryptococcus neoformans cell lysis inducers, primary screen, AK release luminescence, single concentration; C. neoformans lysis, adenylate kinase release luminescence, 4 h; normalised: neutral wells 0, clomiphene wells 100; lysis activity, % at 15 µM; 0.2% of 360,000 active; AID 651654, 2012;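 active means mean lysis activity across replicates of at least 80%, whatever share of replicates individually reach that level; inactive means mean lysis activity below 80%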
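Schedule: static 4 h at 37 °C with compound, 1 h detection; system: C. neoformans cells; benchmarks: Clomiphene as positive control; buffer or medium: fresh YPD medium; measure: luminescence rise reflecting yeast cell lysis; measured by: luminescent adenylate kinase detection reagent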
Statin myotox sup: suppressors of statin myotoxicity in C2C12 myotubes, primary screen, cell-based, single point, plate reader. C2C12 myotubes + simvastatin, ATP luminescence, 48 h; scaled: DMSO 0, geranylgeraniol control 100. rescue of ATP level, % at 7.49 µM. 0.78% of 330,000 active;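 active means mean ATP rescue above about 67%, or every replicate alone reaching that limit, limit read from the data, passing the limit was not always enough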;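 further: myotubes were challenged with 10 µM simvastatin during compound exposure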
DENV2 CPE rescue: inhibitors of DENV2 cytopathic effect, primary screen, cell-based, plate reader, single concentration; DENV2-infected cells, cytopathic effect rescue; CPE inhibition, % at 9.99 µM; 1.7% of 350,000 active; in the data active means CPE inhibition above about 20%, passing the limit was not always enough; tested in BHK-21 cells;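 further: 0% = median of neutral control wells and 100% = median of positive control wells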
Numbers without * were called inactive. This is a sample that favours compounds with a hit; in the whole collection about 2.1% have one here.

How did CCN(CC(=O)NCc1cccs1)C(=O)/C=C/c1ccc(OC)cc1OC do in these assays?
XiGFP reactiv: 0; Cneo AK release: 0; Statin myotox sup: 17; DENV2 CPE rescue: 30*

What do the screens show for `C[C@@H]1CCCCO[C@@H](CN(C)C(=O)Nc2cccc3ccccc23)[C@H](C)CN([C@H](C)CO)C(=O)c2cc(NS(=O)(=O)c3cccs3)ccc2O1`?
XiGFP reactiv: 0; Cneo AK release: 0; Statin myotox sup: 108*; DENV2 CPE rescue: 2

Results for C[C@H]1CN([C@@H](C)CO)C(=O)c2cc(NC(=O)Nc3ccc(C(F)(F)F)cc3)ccc2O[C@H]1CN(C)S(=O)(=O)c1ccc(F)cc1 ?
XiGFP reactiv: -1; Cneo AK release: 0; Statin myotox sup: -62; DENV2 CPE rescue: -1

How did c1ccc2c(C(c3nnnn3-c3ccc4c(c3)OCCO4)N3CCCC3)ccnc2c1 (stereo not given) do in these assays?
XiGFP reactiv: 0; DENV2 CPE rescue: 10

What do the screens show for `Cc1ccc(/C=N/NC(=O)C(c2ccncc2)N2CCOCC2)cc1` (stereo not given)?
XiGFP reactiv: 0; Cneo AK release: 4; DENV2 CPE rescue: 2

What do the screens show for `C/C=C/c1ccc([C@H]2[C@H]3CN(S(=O)(=O)c4cccc(F)c4)CC(=O)N3[C@H]2CO)cc1`?
XiGFP reactiv: 0; DENV2 CPE rescue: 30*

Results for CSCCC(N=C1NS(=O)(=O)c2ccccc21)C(=O)NCc1ccccc1F (stereo not given) ?
XiGFP reactiv: 0; Cneo AK release: -1; DENV2 CPE rescue: 4

What do the screens show for `COc1ccc(OCCCC(=O)Nc2cc([N+](=O)[O-])ccc2C)cc1`?
Cneo AK release: 0; Statin myotox sup: 73*

How did COc1ccccc1-c1ccc2c(c1)C(C)(Cc1ccc(Cl)cc1)C(=O)N2 (stereo not given) do in these assays?
XiGFP reactiv: 0; Cneo AK release: 0; Statin myotox sup: 4; DENV2 CPE rescue: inconclusive

Results for C[C@H](CO)N1C[C@H](C)[C@H](CN(C)S(=O)(=O)c2ccccc2)Oc2ccc(NS(=O)(=O)c3cccs3)cc2CC1=O ?
XiGFP reactiv: -1; Cneo AK release: 3; Statin myotox sup: 9; DENV2 CPE rescue: -10

Results for CC1CCCCC1Nc1nc2ccc(Cl)cc2n2cnnc12 (stereo not given) ?
XiGFP reactiv: 0; Cneo AK release: 0; Statin myotox sup: 98*; DENV2 CPE rescue: 3

How did CC(C)NC(=O)N(C)C[C@H]1OCCCC[C@@H](C)Oc2ccc(NC(=O)c3ccncc3)cc2C(=O)N([C@@H](C)CO)C[C@H]1C do in these assays?
XiGFP reactiv: 0; Cneo AK release: -6; Statin myotox sup: 24; DENV2 CPE rescue: 14

How did O=C(C[C@@H]1C=C[C@@H](NC(=O)Nc2cccc(F)c2)[C@@H](CO)O1)NCC1CC1 do in these assays?
XiGFP reactiv: 0; Cneo AK release: 0; Statin myotox sup: -3; DENV2 CPE rescue: 5

Results for C[C@@H]1CN([C@@H](C)CO)C(=O)c2cccc(NC(=O)c3nc4ccccc4s3)c2O[C@H]1CN(C)C(=O)Nc1ccccc1 ?
XiGFP reactiv: 1; Cneo AK release: 3; Statin myotox sup: 22; DENV2 CPE rescue: -2

How did Cc1noc(C)c1NC(=O)N(C)C[C@H]1OCCCC[C@H](C)Oc2ccc(NC(=O)NC3CCCCC3)cc2C(=O)N([C@@H](C)CO)C[C@@H]1C do in these assays?
XiGFP reactiv: 0; Cneo AK release: -1; DENV2 CPE rescue: 28*

How did CCCCOCCCNC(=O)C[C@@H]1C[C@@]2(C(=O)OC)CC(C)(C)CC=C2N(Cc2ccc3c(c2)OCO3)C1=O do in these assays?
XiGFP reactiv: 0; DENV2 CPE rescue: 28*

How did CCC(=O)N1CCC2(CC1)CN(C(=O)c1ccccn1)[C@@H](CO)c1c2c2ccc(OC)cc2n1C do in these assays?
XiGFP reactiv: 0

What do the screens show for `C[C@H](CO)N1C[C@H](C)[C@@H](CN(C)CC2CCCCC2)Oc2ccc(NC(=O)CCC(F)(F)F)cc2C1=O`?
XiGFP reactiv: -1; Cneo AK release: -4; Statin myotox sup: 2; DENV2 CPE rescue: 6

Results for Cc1ccc(-c2ccc([C@H]3[C@H](CO)N4C(=O)CN(C(=O)c5ccncc5)C[C@@H]34)cc2)cc1 ?
XiGFP reactiv: 0; DENV2 CPE rescue: 1

Results for CCOC(=O)c1[nH]c(C)c(C(=O)OCC(=O)N2CC(=O)Nc3ccccc32)c1C ?
XiGFP reactiv: 0; Cneo AK release: -2; DENV2 CPE rescue: 71*

What do the screens show for `COCc1cn([C@H]2C[C@@H]3O[C@@H](CO)CC[C@@H]3O[C@@H]2CCc2ccc(-c3ccc(OC)cc3)cc2)nn1`?
DENV2 CPE rescue: 13

What do the screens show for `O=C1c2ccccc2NC2(CCCCC2)N1c1ccc(O)cc1`?
Cneo AK release: 4; Statin myotox sup: 137*

How did CCOc1cc(/C=N/NC(=O)CCCC(=O)NC2CCCCC2)ccc1O do in these assays?
XiGFP reactiv: 0; Cneo AK release: 102*; DENV2 CPE rescue: 9

How did CCC(=O)Nc1ccc2c(c1)OC[C@H](C)N(CC1CCOCC1)C[C@@H](C)[C@H](OC)CN(C)C2=O do in these assays?
XiGFP reactiv: 0; Cneo AK release: -1; Statin myotox sup: 9; DENV2 CPE rescue: 0

How did O=C(c1ccc(S(=O)(=O)Nc2ccccc2Cl)cc1)N1CCOCC1 do in these assays?
XiGFP reactiv: 0; Cneo AK release: 0; Statin myotox sup: 14

What do the screens show for `O=C(NCC[C@@H]1CC[C@@H](NS(=O)(=O)c2ccccc2F)[C@@H](CO)O1)c1ccc(F)cc1`?
XiGFP reactiv: 0; Cneo AK release: 31; Statin myotox sup: 0; DENV2 CPE rescue: 13

How did CCC(=O)N1CC2(C1)[C@@H](c1ccccc1)[C@@H](CO)N2Cc1ccccc1F do in these assays?
XiGFP reactiv: 0; DENV2 CPE rescue: 24*

What do the screens show for `CCCC#Cc1cnc2c(c1)C(=O)N([C@@H](C)CO)C[C@@H](C)[C@@H](CN(C)C(=O)C1CCC1)O2`?
XiGFP reactiv: 1; Cneo AK release: -2; Statin myotox sup: 14; DENV2 CPE rescue: -7

What do the screens show for `CCCCCC(=O)N1C[C@@H](O)[C@H](n2cc(COC(=O)c3ccccc3)nn2)C[C@@H]1c1ccc(C)cc1`?
XiGFP reactiv: 0; Statin myotox sup: -16; DENV2 CPE rescue: 74*
